# Sampled rows, rich in hits. Any-hit rate of the full collection: about 1.4%.
# HNF4A DNA FP – change in binding of human HNF4 alpha to DNA. P41235. HNF4a-FITC DNA binding, fluorescence polarization, 1 h. activity change, % at 10 µM. 360,000 tested, 0.3% active. AID 1224865; in the data active = activity change above about 30%, passing the limit was not always enough
# TPT1 inhibitor – C. albicans TPT1 enzyme inhibition; inhibition, % at 5 µM; recombinant caTPT1, FP RNA substrate dephosphorylation; AID 1962; 300,000 tested, 0.81% active;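 active = inhibition above the mean of all tested compounds plus 3 SD, set per screening campaign, cut at about 24% in these data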;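 note: plate controls were DMSO alone for no effect and ferristatin control at 100 nM for full effect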
# IDE inh – inhibitors of human insulin-degrading enzyme in cells; P14735; HEK cells, FAbetaB cleavage, fluorescence polarization; inhibition, % at 5.59 µM; 320,000 tested, 0.41% active;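 active = percent inhibition above the average of all tested compounds plus 3 SD, set per screening campaign, cut at about 16% in these data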;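 note: IDE supplied by intact live HEK cells; FP after avidin binding of uncleaved biotin substrate so inhibition keeps polarization high; 0% = DMSO wells and 100% = 60 µM reference IDE inhibitor Ii1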
# CSN inh – inhibitors of human CSN-mediated cullin deneddylation | Q92905 | Purified CSN, SCF-Nedd8-OG deneddylation, fluorescence polarization | inhibition, % at 12.5 µM | 360,000 tested, 0.38% active;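 active = pattern-corrected inhibition above about 35%, with an unprinted fluorescence ratio check between 0.5 and 1.5, limit read from the data, passing the limit was not always enough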;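 note: 0% = enzyme with substrate and 100% = substrate without enzyme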
# Target sequence (Q92905 whole entry, looked up, one chain of several): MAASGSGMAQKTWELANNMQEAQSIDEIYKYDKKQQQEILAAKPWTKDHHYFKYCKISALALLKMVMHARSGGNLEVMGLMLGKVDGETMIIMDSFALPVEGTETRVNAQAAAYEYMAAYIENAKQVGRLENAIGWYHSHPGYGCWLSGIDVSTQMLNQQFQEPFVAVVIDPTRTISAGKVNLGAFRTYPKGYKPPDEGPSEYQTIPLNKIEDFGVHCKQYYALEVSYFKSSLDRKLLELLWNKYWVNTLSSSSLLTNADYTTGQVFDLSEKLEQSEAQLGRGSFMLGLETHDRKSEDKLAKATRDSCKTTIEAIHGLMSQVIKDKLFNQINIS
#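 assay system = purified human Csn5 enzyme expressed in HEK293T cells | amount = 0.24 nM enzyme | buffer or medium = Tris/NaCl/DTT buffer, pH 7.5 | reagent = 10 nM SCFSkp2-Nedd8OG | compound = one concentration, 12.5 µM, 0.25% DMSO | times = 90 min reaction at room temperature | signal = FP | read-out basis = % inhibition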
# IDE act – activators of human insulin-degrading enzyme in cells; HEK cells, FAbeta-B cleavage, fluorescence polarization; 0% vehicle, 100% cell-free pure enzyme wells; AID 493087; activation, % at 5.96 µM; 340,000 tested, 0.073% active; P14735;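 active = activation above the mean of all tested compounds plus 3 SD, set per screening campaign, cut at about 17% in these data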
# * hit, by the source's call; nt = not tested or not shown; ! = a repeat was not active.
SMILES,HNF4A DNA FP,TPT1 inhibitor,IDE inh,CSN inh,IDE act
Cc1c(P(=S)(c2ccccc2)c2ccccc2)[n+]2ccccc2n1C,75,nt,nt,74*!,2
CCOC(=O)[C@]12Cc3ccccc3[C@H]1N(Cc1ccccc1)C(=O)c1cc(F)c(F)cc12,0,nt,nt,7,nt
CN(C)/C=C/C(=O)C(Cl)(Cl)Cl,38*,0,2,-2,6
Cc1nc2ccccn2c1P(=S)(c1ccccc1)c1ccccc1,-1,nt,nt,1,nt
CCCCCCn1c(O)c(C=Nc2ccccc2N2CCOCC2)c(=O)[nH]c1=S,74*,1,3,3,nt
CC(C)C[C@H]1COc2cc(N3CCN(C)CC3)ccc2S(=O)(=O)N1,3,nt,nt,3,nt
OC(CNC1CCCCC1)C(F)(F)F (configuration not stated),-4,0,9,2,20*
CSCCC(c1nnnn1Cc1ccccc1)N1CCC2(CC1)C(=O)NCN2c1ccccc1 (configuration not stated),-2,nt,nt,3,nt
COc1ccc(/C=C2/C(=O)NC(=O)N(Cc3ccco3)C2=O)cc1,nt,33*,1,nt,nt
CC(C)(C)N1C(=O)NC(=O)/C(=C\c2ccc3c(c2)CCN3CCCCl)C1=O,17,14,5,39*,-1
Cc1cccc(C)c1-n1nnnc1C(c1cccs1)N1CCC(n2c(=O)[nH]c3ccccc32)CC1 (configuration not stated),11,nt,nt,68*,nt
CCOC(=O)[C@]12Cc3c(cc(OC)c(OC)c3OC)[C@H]1N(C1CCCCC1)C(=O)c1ccccc12,3,nt,nt,4,nt
CC1CC2CC(=O)CCC2(C)C2CCC3(C)C(O)CCC3C12 (configuration not stated),-1,nt,nt,0,nt
O=C(NC1CCCCC1)N1Cc2cc(-c3cccc(F)c3)ccc2-n2nncc2C1,5,nt,nt,145*,nt
CN1CCN(C(=O)COc2ccc(S(=O)(=O)Nc3ccc(F)cc3)cc2)CC1,43*,-2,-4,2,4
Nc1c(C(=O)NC2CCCC2)c2nc3ccccc3nc2n1CC1CCCO1 (configuration not stated),0,7,1,46*,2
O=C1NC(=S)N(c2ccc(F)cc2)C(=O)/C1=C/c1ccco1,nt,78*,3,nt,nt
O=C(NCCN1CCC2(CC1)C(=O)NCN2c1cccc(F)c1)c1ccc2ccccc2c1,-6,nt,nt,-3,nt
Cn1c(O)c(C=Nc2ccccc2)c(=O)n(C)c1=O,1,4,-2,-5,4
CCCCOC1OCN(C2CCCCC2)CC1(C)C (configuration not stated),0,nt,nt,-1,nt
C[C@@]12CC[C@@H](c3cc4c(cc3C1)OCO4)N2c1ccccc1,-4,nt,nt,2,nt
Cc1ccc(N2C(=O)NC(=O)/C(=C/c3ccc(-c4ccc(C(=O)O)c(Cl)c4)o3)C2=O)cc1,-14,9,6,13,-3
Cc1cccc(C)c1-n1nnnc1C(c1cccc2ccccc12)N1CCC2(CC1)C(=O)NCN2c1ccccc1 (configuration not stated),1,nt,nt,-5,nt
Cc1ccc2c(c1)=C/C(=C\c1c(O)[nH]c(=S)[nH]c1=O)C(=O)N=2,nt,-1,16*,nt,nt
Cc1nc2ccccc2c(=O)n1-c1ccc(C(=O)O)cc1,3,2,4,0,18*
CC1CCC(C(C)C)C(OC(=O)Cn2c(COc3ccccc3)[n+](C)c3ccccc32)C1 (configuration not stated),0,0,-10,0,21*
Clc1ccc(C(c2ccc(Cl)cc2)n2cc[n+](CC(OCc3ccc(Cl)cc3Cl)c3ccc(Cl)cc3Cl)c2)cc1 (configuration not stated),11,-1,-5,29,19*
O=c1[nH]c2ccccc2n1C1CCN(C(c2ccccc2OC(F)(F)F)c2nnnn2Cc2ccccc2)CC1 (configuration not stated),1,nt,nt,0,nt
CC(C)(C)n1nnnc1C(CCc1ccccc1)N1CCC2(CC1)C(=O)NCN2c1ccccc1 (configuration not stated),0,nt,nt,0,nt
CCC(C)(O)C(=O)OC1C(=O)OC2CC3C(C)=CC(O)C(O)C3(C)C3C4(O)OCC23C1C(C)C4O (configuration not stated),0,nt,nt,0,nt

# High-throughput results from PubChem.
